MDM2 E3 inh: blocks human Mdm2 ubiquitin ligase activity. Q00987. cell-based MDM2 ubiquitination luciferase reporter, 2 h; 0 = plate control, 100 = twice control, blank-subtracted. signal enhancement, % at 5 µM. 210,000 compounds, 0.11% hits;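 active means signal enhancement of 30% or more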;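 further: luminescence tracks abundance of the self-degrading MDM2-luciferase fusion protein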
Target sequence (Q00987 whole entry, looked up, the tested form may be a part): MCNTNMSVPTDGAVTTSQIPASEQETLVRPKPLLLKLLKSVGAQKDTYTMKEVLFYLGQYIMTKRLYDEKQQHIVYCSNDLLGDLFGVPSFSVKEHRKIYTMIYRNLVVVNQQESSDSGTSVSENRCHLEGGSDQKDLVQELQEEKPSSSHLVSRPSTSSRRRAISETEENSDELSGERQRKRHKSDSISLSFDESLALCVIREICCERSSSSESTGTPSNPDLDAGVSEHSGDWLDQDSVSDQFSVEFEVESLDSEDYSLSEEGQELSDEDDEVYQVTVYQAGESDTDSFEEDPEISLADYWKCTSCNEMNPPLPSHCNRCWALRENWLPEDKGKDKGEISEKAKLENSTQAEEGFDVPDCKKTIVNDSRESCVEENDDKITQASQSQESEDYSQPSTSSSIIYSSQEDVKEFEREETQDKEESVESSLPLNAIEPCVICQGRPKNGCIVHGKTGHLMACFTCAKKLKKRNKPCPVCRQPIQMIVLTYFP
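Timing – 2 h compound exposure at 37 °C · Assay system – mammalian cells stably expressing self-ubiquitinating, self-degrading MDM2 E3–luciferase fusion · Amount – 2000 cells seeded into each well · Measure – % luminescence enhancement versus blank-corrected plate control mean · Measured by – SteadyLite luminescence, 15 min reagent step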
HSF-1 act: increases HSF-1 driven luciferase reporter signal. NIH3T3-HGL HSF-1 luciferase reporter, MG132, 8 h; 100% = twice DMSO control signal. activation, % at 9 µM. 300,000 compounds, 1.7% hits. AID 504408;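 active means mean replicate activation of at least 50% with a set share of replicates each reaching 50%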;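 further: 0% = median of the neutral control wells and 100% = twice that signal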
HSV augment: increases HSV replication in cells. HSV replication augmentation in cells, fold increase. maximum fold increase. 220,000 compounds, 0.005% hits; in the data active means maximum fold increase above about 1.5; tested in PC3 cells
Hsp70 activator: transcriptional activators of Hsp70; HeLa Hsp70 promoter luciferase reporter, luminescence; scaled: vehicle 0, proteasome-inhibitor control 100%; activation, % at 10 µM; 200,000 compounds, 0.04% hits; AID 1203;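 active means activation above the mean across all tested compounds plus 3 SD, cutoff set per campaign, cut at about 5.5% in these data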;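 further: 100% = MG132 at 30 µM as the positive control and 0% = DMSO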
Rad51 HR inh: blocks human Rad51 in homologous recombination; 200,000 compounds, 0.085% hits; inhibition, % at 10 µM; Q06609; AID 1385; hRad51 DNA strand exchange, fluorescence dequenching;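 active means inhibition above 40% at the single screening dose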;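 further: 0% = DMSO control wells and 100% = blanks with heterologous ssDNA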
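material = hRad51 filaments on single-stranded DNA | timing = filaments 15 min 37 °C, then compound 30 min | signal = FRET fluorescence dequenching, excitation 485 nm, emission 520 nm | benchmarks = control wells and blank wells on each plate | evaluation = percent inhibition relative to plate controls and blanks | compound = 10 µM final, single point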
HSF1 inh: HSF1 inhibition; activity change, negative = inhibition, % at 7.5 µM (by protocol); AID 2098; 300,000 compounds, 0.77% hits; NIH3T3-HGL HSE-luciferase, MG132-induced, luminescence 8 h; hits give low values;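 active means more than half of replicate wells show activity change below -50%, luminescence cut by over half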;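 further: luciferase reports HSF-1 transcriptional activity via heat shock element; 0% = median of DMSO wells and -100% = zero luminescence signal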
* marks the source's active call; other numbers are inactive results; i = inactive; / = no result given. A selection: hits, their analogues and other compounds. The true share with any hit is near 2.6%.

SMILES	MDM2 E3 inh	HSF-1 act	HSV augment	Hsp70 activator	Rad51 HR inh	HSF1 inh
Cc1ccc(CN(C)C(=O)c2cc(COc3ccc(F)cc3Cl)on2)o1	-5.0	53.7*	i	-0.1	0.5	9.7
O=C(COC(=O)c1cncc(Br)c1)NC1CCCCCC1	-9.8	-0.2	i	-0.2	1.8	-5.4
Cc1ccc(Nc2nc(N)c3ccccc3n2)cc1C	/	2.9	/	/	/	2.5
O=C(CSc1nnc(Cc2ccccc2)o1)N1CCc2ccccc21	-88.0	0.4	i	0.4	85.3*	0.6
Cc1ccc(C2=NCCn3c2c2ccc(C(F)(F)F)cc2[n+]3[O-])cc1	/	-64.1	/	/	/	-55.1*
O=C(c1ccccc1-c1nc2ccccc2[nH]1)N1CCOCC1	-40.0	9.1	i	-0.4	2.2	-1.7
COc1cc(CCC(=O)OCn2nnc3ccccc3c2=O)cc(OC)c1OC	-18.3	-84.4	i	-0.3	-4.0	-81.0*
CCN(C(=O)COC(=O)c1cc(-c2ccc3cc(OC)ccc3c2)nc2ccccc12)C1CCS(=O)(=O)C1 (stereo not drawn)	-20.1	70.5*	i	0.0	-7.5	35.5
CC(C)NC(=S)NNC(=O)C12CC3CC(CC(C3)C1)C2	-5.4	-4.6	i	-0.3	-7.9	-3.0
COc1ccc(C(=O)COC(=O)CNS(=O)(=O)c2ccc(C)cc2)cc1	-11.0	-4.6	i	-0.1	-10.5	0.8
CCCn1c(NCc2cccc(OC)c2OC)nc2ccccc21	-12.4	-2.2	i	-0.4	0.4	7.6
C/C(=N\OC(=O)c1ccc(Br)cc1)c1ccccn1	5.1	0.7	i	-0.2	4.7	-6.4
O=C(O)CCCNC(=O)CCCNC(=O)C(c1ccccc1)c1ccccc1	2.3	-72.7	i	-0.1	-6.2	-63.7*
S=C(NCc1ccc2c(c1)OCO2)NC1CC1	-7.8	-17.1	i	-0.1	11.0	-4.4
CCCn1c(N2CCN(CC(=O)NCc3cccs3)CC2)nc2ccccc21	-15.7	-75.7	i	0.1	6.2	-71.8*
O=C(O)c1cccc(NC2=C(Cl)C(=O)c3ccccc3C2=O)c1	-1.7	-89.8	i	-0.1	3.9	-88.1*
COc1ccc(NC(=O)C(NC(=O)c2ccc(=O)[nH]c2)c2ccc(C)cc2)cc1 (stereo not drawn)	-4.5	-8.5	i	-0.4	7.1	-5.6
CC(=O)Nc1ccc(SCC(=O)N2CCN(S(=O)(=O)c3ccccc3)CC2)cc1	/	-64.6	/	/	/	-57.2*
CCOC(=O)c1sc(NC(=O)c2ccc(S(=O)(=O)N(C)C)cc2)cc1C	-5.7	1.8	i	-0.5	-0.4	1.9
O=C1N=C(N2CCCC2)S/C1=C\C=C\c1ccccc1	-50.1	-79.5	i	/	/	-75.7*
O=C(NC1CCCN(Cc2ccccc2F)C1)c1cccs1 (stereo not drawn)	/	62.2*	/	/	/	32.1
O=C(CCCOc1ccc(Br)cc1)Nc1ccc(S(=O)(=O)N2CCOCC2)cc1	/	20.9	/	/	/	11.9
O=[N+]([O-])c1cnc(Sc2ccncn2)s1	13.8	/	i	/	2.3	-66.8*
O=C(CCc1nc2ccccc2c(=O)[nH]1)NCc1ccco1	-1.6	-70.8	i	0.0	9.6	-65.1*
O=C(Nc1cccc([N+](=O)[O-])c1)c1[nH]ncc1Cl	-2.5	52.0*	i	0.2	11.6	22.1
SMILES	MDM2 E3 inh	HSF-1 act	HSV augment	Hsp70 activator	Rad51 HR inh	HSF1 inh
Cc1cc(=O)n(C(C)Cc2ccccc2)n1C(C)Cc1ccccc1 (stereo not drawn)	/	4.2	/	/	/	4.2
CC(Cc1cccs1)NC(=O)Nc1ccc(Cl)cc1 (stereo not drawn)	-7.8	61.9*	/	0.3	/	30.2
COc1cc2c(cc1OC)CN(C(=S)Nc1c(C)cccc1C)CC2	10.1	19.4	i	0.0	6.1	-1.3
CC1=Nc2ccccc2/C1=C/c1nc(-c2ccc(C)s2)oc1O	-0.4	58.3*	i	-0.1	-142.7	50.6
O=C(Nc1cccc(C(=O)O)c1)/C(=C\c1ccc(F)cc1)NC(=O)c1ccco1	/	3.4	/	/	/	-4.2
C=CC[n+]1c(-c2ccc(OC)cc2)csc1NNC(=O)Nc1ccccc1	/	53.7*	i	-0.6	4.8	25.6
Cn1c(NC(=O)/C=C/c2ccccc2)cc(=O)n(C)c1=O	-6.5	28.9	i	0.1	-0.7	14.8
CC1CCc2nc(/C(C#N)=C/c3ccncc3)sc2C1 (stereo not drawn)	-11.2	97.5*	i	0.0	-4.3	63.5
CCOc1ccc(NC(=O)CN(C)C(=O)c2cn3ccccc3n2)cc1OCC	/	-7.6	/	/	/	3.7
CCOC(=O)c1c(NC(=O)CN2CCCc3ccccc32)sc(C(C)=O)c1C	-6.0	50.2*	i	-0.4	-14.1	9.0
CC(C)NC1=C(Cl)C(=O)c2ccccc2C1=O	-13.6	70.4*	i	-0.1	10.9	51.1
CCC(C)NC(=O)Cn1cnc2sc(C)c(S(=O)(=O)N3CCCCC3)c2c1=O (stereo not drawn)	/	-3.4	/	/	/	-4.1
Cc1cccc(N(C(=O)c2csnn2)C(C(=O)NCc2ccccc2)c2ccc(C)o2)c1 (stereo not drawn)	/	-9.2	/	/	/	-2.1
COc1ccc(/C=C/C(=O)Nc2cccnc2Cl)cc1	/	18.0	/	/	/	14.4
Cc1cccc(C(=O)Nc2cccc(C(=O)N3CCOCC3)c2)c1	-14.2	-42.3	i	-0.3	/	-35.9
Cc1ccc(OCC(=O)Nc2ccccc2[N+](=O)[O-])c(Br)c1	-11.3	55.2*	i	0.5	-2.9	38.1
O=C(N/N=C/c1ccccc1Br)C1CC1	-2.9	5.0	i	-0.1	-5.3	6.7
Brc1cccc(-c2nnc(-c3ccccc3)o2)c1	-13.7	/	i	-0.3	-0.8	/
O=C(Nc1nccs1)c1ccc(COc2ccc(Cl)cc2)o1	-11.8	56.5*	i	-0.4	6.8	36.6
Cc1ccc(C)c(Nc2nc(-c3ccncc3)nc3ccccc23)c1	/	5.6	/	/	/	-3.6
Cc1[nH]nc2c1C(=O)CC(C)(C)C2	-15.4	-2.9	i	0.0	10.0	12.8
O=C(Nc1ccccc1)c1ccc2nc(-c3ccco3)c(-c3ccco3)nc2c1	/	55.5*	i	0.6	/	22.0
N/C(=N\OC(=O)COc1ccc(Br)cc1)c1cccnc1	6.6	56.6*	i	-0.1	8.9	24.2
O=C(CCc1nc2ccccc2c(=O)[nH]1)NCc1ccccn1	-5.2	9.1	i	-0.2	1.7	0.8
Cc1cc(C(=O)Nc2sc3c(c2C#N)CCC(C)C3)cs1 (stereo not drawn)	-10.9	74.4*	i	0.1	-0.8	23.1
CC(C)C(=O)Nc1cccc(C(=O)Nc2cc([N+](=O)[O-])ccc2Cl)c1	-7.7	-1.4	i	-0.1	7.5	-9.0
COc1ccccc1CNC(=O)Cc1ccccc1	/	18.7	/	/	/	3.3
O=S(=O)(c1ccccc1)c1nc(Nc2cccc(O)c2)sc1Cl	-6.3	5.1	i	-0.1	/	1.0
Cc1ccc(N(C)S(=O)(=O)c2cccc(C(=O)NCC(c3cccs3)N3CCOCC3)c2)cc1 (stereo not drawn)	/	-17.4	/	/	/	9.2

Source: PubChem (several laboratories)
